Data taken from paper PMC8109618 (Bioorganic & medicinal chemistry, 2020).

Assays:
FXa = FXa (Homo sapiens, UniProt P00742); experiment: Direct inhibition of FXa, chromogenic substrate; type: biochemical; conditions: not shown
Outline: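 Human plasma FXa was held as stock in 20 mM Tris-HCl, pH 7.4, 100 mM NaCl, 2.5 mM CaCl2, 0.1% PEG8000, 0.02% Tween80. […] Percent inhibition came from the ratio of proteolytic activity with versus without test compound.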

trypsin = molecular target: T1, trypsin (Bos taurus, UniProt P00760); experiment: Direct inhibition of trypsin, chromogenic substrate; type: biochemical, bovine; conditions: not shown
T1 sequence (P00760 24-246): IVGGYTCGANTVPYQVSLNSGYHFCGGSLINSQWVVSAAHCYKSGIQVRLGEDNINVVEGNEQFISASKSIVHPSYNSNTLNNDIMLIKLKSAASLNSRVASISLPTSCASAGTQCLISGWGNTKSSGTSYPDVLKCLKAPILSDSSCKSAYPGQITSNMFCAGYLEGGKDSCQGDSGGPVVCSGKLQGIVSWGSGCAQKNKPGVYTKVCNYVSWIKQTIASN
Outline: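 Bovine trypsin was held as stock in 50 mM Tris-HCl, pH 7.4, 150 mM NaCl, 0.1% PEG8000, 0.02% Tween80. The assay used 2.5 ng/ml enzyme with 80 μM S-2222 (in-well) at 37 °C, pH 7.4. Percent inhibition was calculated from the ratio of activity with versus without test compound.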

hFXIa [1] = molecular target: T2, hFXIa (Homo sapiens, UniProt P03951); experiment: Direct inhibition of hFXIa, chromogenic substrate; type: biochemical; conditions: for selectivity for hFXIa over FXa and trypsin: based on inhibition at >200 μM
hFXIa–DEGR = hFXIa–DEGR (Homo sapiens, UniProt P03951); experiment: Fluorescence titration of active site dansylated hFXIa; type: binding
hFXIa [2] = molecular target: T2, hFXIa; experiment: Analytical ultracentrifugation of hFXIa–inhibitor complex; conditions: 100 μM inhibitor, 20 °C; dimeric form, same as hFXIa alone
hFXIa [3] = molecular target: T2, hFXIa; type: biochemical
Outline: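 Human plasma FXIa. The initial rate of S-2366 ([…]) hydrolysis was taken from the linear A405 rise, with under 10% substrate consumed. S-2366 was varied from 0.03 to 2 mM at a fixed test compound concentration. Buffer was 50 mM Tris-HCl pH 7.4 with 150 mM NaCl, 0.1% PEG8000 and 0.02% Tween80, at 37 °C. KM and VMAX came from a nonlinear hyperbolic Michaelis–Menten fit.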

T2 sequence (P03951 388-625 limits assumed): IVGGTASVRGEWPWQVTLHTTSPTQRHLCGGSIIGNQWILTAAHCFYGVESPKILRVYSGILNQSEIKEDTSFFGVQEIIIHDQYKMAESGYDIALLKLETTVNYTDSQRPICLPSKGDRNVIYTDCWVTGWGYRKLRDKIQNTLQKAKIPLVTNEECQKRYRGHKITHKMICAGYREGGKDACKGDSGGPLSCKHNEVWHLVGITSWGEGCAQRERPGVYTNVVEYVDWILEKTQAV
T2 sequence (P03951 19-387 partner limits assumed): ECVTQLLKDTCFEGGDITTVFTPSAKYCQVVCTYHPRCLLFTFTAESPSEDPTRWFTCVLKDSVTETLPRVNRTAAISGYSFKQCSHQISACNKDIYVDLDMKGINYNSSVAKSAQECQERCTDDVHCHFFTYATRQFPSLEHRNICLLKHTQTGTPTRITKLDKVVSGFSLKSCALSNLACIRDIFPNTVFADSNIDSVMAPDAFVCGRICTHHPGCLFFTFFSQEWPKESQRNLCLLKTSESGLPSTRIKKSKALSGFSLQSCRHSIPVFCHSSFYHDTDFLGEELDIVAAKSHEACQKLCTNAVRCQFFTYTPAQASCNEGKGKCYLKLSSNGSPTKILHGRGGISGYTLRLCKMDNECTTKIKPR
Chain of FXa (P00742 235-488 limits assumed): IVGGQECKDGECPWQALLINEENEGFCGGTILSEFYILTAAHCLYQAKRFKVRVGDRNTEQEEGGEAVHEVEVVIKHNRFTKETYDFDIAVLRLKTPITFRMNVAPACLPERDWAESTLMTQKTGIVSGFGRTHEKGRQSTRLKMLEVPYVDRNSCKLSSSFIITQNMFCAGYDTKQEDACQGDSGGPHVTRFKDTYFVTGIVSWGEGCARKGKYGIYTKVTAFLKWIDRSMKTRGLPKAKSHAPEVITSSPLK
Chain of FXa (P00742 41-179 partner limits assumed): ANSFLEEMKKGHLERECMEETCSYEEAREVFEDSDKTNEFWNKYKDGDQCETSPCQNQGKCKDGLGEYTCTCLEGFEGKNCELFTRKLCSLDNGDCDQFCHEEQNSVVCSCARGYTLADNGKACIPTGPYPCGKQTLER
Chain of hFXIa–DEGR (P03951 388-625 limits assumed): as the sequence (P03951 388-625 limits assumed) above
Chain of hFXIa–DEGR (P03951 19-387 partner limits assumed): as the sequence (P03951 19-387 partner limits assumed) above

Structure (SMILES) | concentration at which FXa is inhibited (FXa) [µM] | concentration at which trypsin is inhibited (trypsin) [µM] | selectivity for hFXIa over FXa and trypsin (hFXIa [1]) [fold] | also measured
O=c1[nH]c(-c2ccc(OS(=O)(=O)[O-])cc2)nc2ccccc12.[Na+] [Inhibitor 2S] |  |  |  | fold higher KD than the next compound (hFXIa–DEGR; 2S vs 18S, 18S vs 19S): ~ 3.2 fold
O=c1c2ccccc2nc(-c2ccc(OS(=O)(=O)[O-])cc2)n1CCCCCn1c(-c2ccc(OS(=O)(=O)[O-])cc2)nc2ccccc2c1=O.[Na+].[Na+] [Inhibitor 11S] |  |  |  | increase in potency as compared to the monomeric fragment (hFXIa [1]; IC50 ratio vs monomer 2S): ~ 7 fold
O=c1c2ccccc2nc(-c2ccc(OS(=O)(=O)[O-])cc2)n1CCCCCCCCCn1c(-c2ccc(OS(=O)(=O)[O-])cc2)nc2ccccc2c1=O.[Na+].[Na+] [Inhibitor 19S] |  |  |  | n (Hill coefficient) (hFXIa–DEGR; 250 nM FXIa–DEGR, pH 7.4, 37 °C): 5.0±0.4; sedimentation coefficient s of hFXIa–inhibitor complex (hFXIa [2]): 6.6 S; mechanism of inhibition (hFXIa [3]; KM invariant, VMAX decreased): non-competitive; VMAX (hFXIa [3]; at 120 μM inhibitor, pH 7.4, 37 °C): 9.7±0.37 mAU/min

More lines, main results first:

concentration at which FXa is inhibited (FXa) [µM] | concentration at which trypsin is inhibited (trypsin) [µM] | selectivity for hFXIa over FXa and trypsin (hFXIa [1]) [fold] | Structure (SMILES) | also measured
> 200 | > 200 | > 25 | O=c1c2ccccc2nc(-c2ccc(OS(=O)(=O)[O-])cc2)n1CCCCCCCCCCCn1c(-c2ccc(OS(=O)(=O)[O-])cc2)nc2ccccc2c1=O.[Na+].[Na+] [Inhibitor 21S] | 
> 200 | > 200 | > 25 | O=c1c2ccccc2nc(-c2ccc(OS(=O)(=O)[O-])cc2)n1CCCCCCCCCCn1c(-c2ccc(OS(=O)(=O)[O-])cc2)nc2ccccc2c1=O.[Na+].[Na+] [Inhibitor 20S] | 
